Results taken from PubChem BioAssay.
The source made the active and inactive calls.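 Rule for the calls, unless noted: active = viability at or below 30% in both replicate assays; inconclusive = viability at or below 30% in just one of the two assays; inactive = the rest.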

Experiments:
[1] = reduced viability of SK-BR-3 breast cancer cells – cell-based, 24 h, human, pilot screen (AID 572;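 active = viability at or below 10% of carrier control in both of two separate runs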;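 note: compound exposure lasted between 18 and 24 h rather than exactly 24 h; 100% = carrier-treated control wells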); details: SK-BR-3 viability, CellTiter-Glo luminescence, at 10 µM, stronger effect = lower value
[2] = HUVEC growth inhibition – cell-based, human, primary screen (AID 575); details: HUVEC proliferation, CellTiter-Glo luminescence, 72 h; at 10 µM; stronger effect = lower value;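 note: 100% = median of untreated cell wells with 0.1% DMSO on each plate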
Method in brief: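 Timing: 72 h treatment at 37 °C; material: HUVEC primary cells; technique: CellTiter-Glo luminescence measuring cellular ATP; controls: vehicle and MePR control wells; measure: percent of median DMSO-control luminescence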

[3] = H69AR cell proliferation blockers – human, duplicate replicates, primary screen (AID 580;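 active = viability at or under a set limit in both replicates, limit being median viability minus 3 SD, cut at about 48% in these data, passing the limit was not always enough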;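 note: 100% = mean luminescence of untreated wells and 0% = no signal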); details: H69AR lung tumor cells viability, ATP luminescence, 72 h; at 10 µM; stronger effect = lower value
[4] = MRP1 drug-resistance reversers in H69AR cells – cell-based, doxorubicin co-treatment, pilot screen (AID 601;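 active = viability loss from added drug above about 55%, and viability with drug at most 40%, in both replicates, limit read from the data, passing the limit was not always enough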); details: CellTiter-Glo, 72 h, at 10 µM; for differential viability (reversal): stronger effect = higher value
[5] = yeast transport mutant growth inhibition pilot in 384-well plates, post-Golgi transport modulator project (AID 636; in the data active = inhibition above about 31%); details: absorbance 615 nm, about 18 h, stronger effect = higher value
[6] = growth suppression of yeast trafficking mutant, preliminary HTS, modulators of trafficking downstream of Golgi apparatus project, 1536-format plate, OD 615 nm (AID 637; in the data active = inhibition above about 30%); details: yeast transport mutant growth, absorbance 615 nm, 18 h; stronger effect = higher value
[7] = H69AR cells + 2 uM doxorubicin, measured here: viability with 2 uM doxorubicin, stronger effect = lower value
[8] = H69AR cells, compound alone cytotoxicity

Row | Compound | viability [1] | viability [2] | viability [3] | differential viability (reversal) ([4]; H69AR cells + 2 uM doxorubicin) | viability [4, 7] [%] | viability [4, 8] [%] | inhibition [5] | inhibition [6]
1 | N#CCC(=O)Nc1ncn(Cc2ccccc2Cl)n1 | 95% (inactive) | 105% (inactive) | 95.2% (inactive) | -10.4% (inactive) | 106 | 95.2 | -4.52% (inactive) | 3.82% (inactive)
2 | CCCS(=O)(=O)N1CCCC(C(=O)NC2CCCC(C)C2C)C1 (configuration not stated) | 101% (inactive) | 113% (inactive) | 94.8% (inactive) | 8.93% (inactive) | 85.8 | 94.8 | -2.73% (inactive) | -3.28% (inactive)
3 | c1ccc(Cn2ncc3c2ncn2c(-c4ccncc4)nnc32)cc1 | 99% (inactive) | 95.3% (inactive) | 95% (inactive) | -1.95% (inactive) | 96.9 | 95 | -8.77% (inactive) | -6.77% (inactive)
4 | Cc1cc2ccccc2c(=O)n1CC(=O)N(C)c1ccc(F)cc1 | 102% (inactive) | 84.2% (inactive) | 102% (inactive) | 2.95% (inactive) | 98.9 | 102 | -2.3% (inactive) | -2.73% (inactive)
5 | CCN(CC)CCNC(=O)c1ccc(NC(C)=O)cc1 | 136% (inactive) | 96.6% (inactive) | 94.8% (inactive) | -6.82% (inactive) | 102 | 94.8 | -1.69% (inactive) | 3.5% (inactive)
6 | NC(=O)N1c2ccccc2C=Cc2ccccc21 | 95% (inactive) | 79.4% (inactive) | 107% (inactive) | 9.74% (inactive) | 97.1 | 107 | -2.86% (inactive) | 3.17% (inactive)
7 | O=C(NCC(=O)N(c1cccnc1)C(C(=O)NC1CCCCC1)c1cccnc1)c1ccco1 (configuration not stated) | 111% (inactive) | 113% (inactive) | 109% (inactive) | 9.06% (inactive) | 99.9 | 109 | -3.07% (inactive) | 4.91% (inactive)
8 | O=C(CSc1n[nH]c(=O)[nH]c1=O)c1ccccc1 | 110% (inactive) | 105% (inactive) | 101% (inactive) | 4.23% (inactive) | 97 | 101 | -2.4% (inactive) | -3.82% (inactive)
9 | Cc1ccc(F)cc1NC(=O)c1cccc2nccnc12 | 91.5% (inactive) | 76.5% (inactive) | 91.1% (inactive) | 6.75% (inactive) | 84.3 | 91.1 | -1.2% (inactive) | 0.48% (inactive)
10 | CCN(CC(=O)NC1CCS(=O)(=O)C1)C(=O)C(c1ccccc1)c1ccccc1 (configuration not stated) | 119% (inactive) | 102% (inactive) | 102% (inactive) | 14.2% (inactive) | 88.2 | 102 | -5.14% (inactive) | -2.91% (inactive)
11 | Cc1cc(=O)n(CCO)c(O)c1C#N | 81.5% (inactive) | 107% (inactive) | 95.1% (inactive) | -5.74% (inactive) | 101 | 95.1 | -3.95% (inactive) | 22.8% (inactive)
12 | COc1ccc(-c2noc(CCN3C(=O)c4ccccc4C3=O)n2)cc1OC | 140% (inactive) | 105% (inactive) | 93.9% (inactive) | 17.8% (inactive) | 76.1 | 93.9 | -4.03% (inactive) | -1.15% (inactive)
13 | Fc1cccc(Cl)c1Cn1nnc2c(NCc3ccccn3)ncnc21 | 76% (inactive) | 92.9% (inactive) | 105% (inactive) | 14.2% (inactive) | 91.1 | 105 | -4.66% (inactive) | -4.84% (inactive)
14 | Cc1c2cnn(CC(=O)N3CCN(c4ncccn4)CC3)c(=O)c2c(C)n1Cc1ccc(F)cc1 | 99% (inactive) | 106% (inactive) | 99.5% (inactive) | 2.37% (inactive) | 97.2 | 99.5 | 5.14% (inactive) | -4.73% (inactive)
15 | CCN(CC)C(=O)C1=C(C)Nc2nnnn2C1c1cccnc1 (configuration not stated) | 94% (inactive) | 109% (inactive) | 93.8% (inactive) | 4.5% (inactive) | 89.3 | 93.8 | 0.52% (inactive) | 3.11% (inactive)
16 | C=CCc1ccccc1OCC(O)CNC(C)C (configuration not stated) | 82% (inactive) | 70.1% (inactive) | 91.3% (inactive) | -8.68% (inactive) | 100 | 91.3 | -2.34% (inactive) | 1.67% (inactive)
17 | Cc1ccc2cc(C(c3nnnn3C3CCCC3)N3CCN(c4ccc(F)cc4)CC3)c(=O)[nH]c2c1 (configuration not stated) | 93% (inactive) | 101% (inactive) | 67.6% (inactive) | 8.08% (inactive) | 59.6 | 67.6 | -5.6% (inactive) | 1.27% (inactive)
18 | O=C(O)C1C2C=CC(C3CC23)C1C(=O)NCCc1ccccc1 (configuration not stated) | 101% (inactive) | 89.7% (inactive) | 98% (inactive) | 6.28% (inactive) | 91.7 | 98 | -5.81% (inactive) | -3.93% (inactive)
19 | CCOC(=O)c1[nH]c2ccc(F)cc2c1NC(=O)C(C)N1CCc2cc(OC)c(OC)cc2C1 (configuration not stated) | 99% (inactive) | 57.9% (inactive) | 13.5% (active) | -55.2% (inactive) | 68.7 | 13.5 | -3.42% (inactive) | 7.87% (inactive)
